From publication PMC10676332 (Drugs in R&D, 2023)
Read-outs that look alike come from different tables or passages of the source.

What was measured:
[1] = test system: ALK-positive NSCLC; conditions: cited from earlier work; for Objective response rate (ORR): phase I; for IRC-assessed ORR: phase II
[2] = Metabolism in human liver microsomes; assay type: in vitro ADME
[3] = test system: Caco-2; assay: Caco-2 permeability assay; assay type: in vitro ADME; conditions: Caco-2, concentrations 2.00 to 50.0 µM
[4] = cited from earlier work
[5] = Safety assessment; assay type: in vivo, human
Summary of the method: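 Randomized crossover in healthy adults (fasted-fed or fed-fasted, 14-day washout). A TEAE counted any AE absent before dosing, or pre-existing and worsening in intensity or frequency after dosing. AEs graded; serious AEs and discontinuations recorded. Analysis set: every subject receiving at least one dose.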

[6] = target: wild-type and mutant ROS1; conditions: preclinical data; cited from earlier work
[7] = In vitro solubility; assay type: physicochemical
[8] = single 160 mg dose, fasted, cited from earlier work
[9] = test system: ROS1 wild-type and G2032R mutant xenograft models; conditions: cited from earlier work
[10] = assay type: in vivo, human; conditions: 160 mg single oral dose
Summary of the method: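 Healthy adults randomized 1:1 to fasted-fed or fed-fasted sequence, 14-day washout; ≥10-h overnight fast pre-dose, no drinking 1 h before to 2 h after, fasting 4 h post-dose. Plasma sampled pre-dose to 168 h, spun 1700g, 2–8 °C, 10 min, kept −70 °C; validated LC-MS/MS; non-compartmental parameters. Ln-transformed Cmax/AUC in linear mixed model; fed/fasted GMR with 90% CI, limits 0.80–1.25.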

[11] = test system: BaF3 cells expressing ROS1 fusion wild-type and resistance mutants; conditions: cited from earlier work
[12] = test system: HCC78 cells; conditions: cited from earlier work
[13] = target: ALK; conditions: preclinical data; cited from earlier work
[14] = oral administration with food vs fasted; cited from earlier work
[15] = oral 20–210 mg/day, ALK-positive NSCLC patients
[16] = 160 mg single dose, fed (high-fat meal)

## Cc1cc(Nc2ncc(Cl)c(Nc3ccccc3S(=O)(=O)C(C)C)n2)c2c(c1C1CCN(C)CC1)C[C@@H](C)O2 [SAF-189s]
[1]; [15]
  Anti-tumor efficacy: promising anti-tumor efficacy
  Intracranial activity: had intracranial activity
[1]; oral 20–210 mg/day, fasted state, ALK-positive NSCLC patients
  Tolerability: well tolerated
[1]; ALK inhibitor-naive subgroup (8/11)
  Objective response rate (ORR): 72.7%
[1]; all patients (28/45), oral 20–210 mg/day, fasted
  Objective response rate (ORR): 62.2%
[1]; brain metastases subgroup (17/27)
  Objective response rate (ORR): 63.0%
[1]; ALK inhibitor-naive patients (95/104)
  IRC-assessed ORR: 91.3%
[1]; all patients (116/150)
  IRC-assessed ORR: 77.3%
[1]; brain metastases subgroup (50/71)
  IRC-assessed ORR: 70.4%
[1]; crizotinib-pretreated group (17/26)
  IRC-assessed ORR: 65.4%
[1]; single doses of 160 mg, most AEs Grade 1 or 2
  Tolerability of single doses: generally well tolerated
[2]
  Main metabolizing enzyme: mainly metabolized by cytochrome P450 3A4 (CYP3A4)
[3]
  Drug efflux: evidence of drug efflux
  Permeability: low permeability
[4]; low solubility and low gastrointestinal permeability
  BCS class: class IV
[5]; 160 mg single dose, fasted
  Incidence of TEAEs: 54.2%
  Incidence of gastrointestinal disorders: 41.7%
  Incidence of headache: 12.5%
[5]; 160 mg single dose, fasted and fed
  Serious AEs: no serious AEs were reported
[5]; [16]
  Incidence of TEAEs: 29.2%
  Incidence of gastrointestinal disorders: 4.2%
  Incidence of headache: 0.0%
[5]; 160 mg single dose, Grade 1 vomiting
  Discontinuation of the study due to an AE: Only one volunteer
[5]; single doses of 160 mg, healthy volunteers
  Tolerability: generally well tolerated
[6]
  IC50 against wild-type and mutant ROS1 kinase activity: sub-nanomolar to nanomolar
[7]; 0.1 mol/L hydrochloric acid, in vitro
  Solubility: slightly soluble
[7]; pH 6.8, in vitro
  Solubility: poor solubility
[8]; nine patients
  AUC0-∞, geometric mean (CV%): 1970 (30.0) ng·h/mL
  Cmax, geometric mean (CV%): 41.9 (27.0) ng/mL
  t½, geometric mean (CV%): 39.3 (25.6) h
[8]; patients
  Median tmax: 3.0 h
[9]
  Growth of xenograft models: inhibited growth
[10]; fed vs fasted
  Effect of high-fat meal on the PK profile: minimal effect
[10]; n = 23
  Geometric mean ratio: fed/fasted, AUC0-t: 105.1%
  Geometric mean ratio: fed/fasted, AUC0-∞: 105.5%
  Geometric mean ratio: fed/fasted, Cmax: 109.1%
[11]
  Inhibition of cell proliferation: potent inhibition
[12]
  Inhibition of cell proliferation: potent inhibition
[13]
  IC50 against ALK kinase activity: sub-nanomolar to nanomolar

## CCc1cc2c(cc1N1CCC(N3CCOCC3)CC1)C(C)(C)c1[nH]c3cc(C#N)ccc3c1C2=O [alectinib]
[4]; approved ALK and ROS1 TKIs
  BCS class: BCS class IV

## COc1cc(N2CCC(N3CCN(C)CC3)CC2)ccc1Nc1ncc(Cl)c(Nc2ccccc2P(C)(C)=O)n1 [brigatinib]
[4]; approved ALK and ROS1 TKIs
  BCS class: BCS class I

## Cc1cc(Nc2ncc(Cl)c(Nc3ccccc3S(=O)(=O)C(C)C)n2)c(OC(C)C)cc1C1CCNCC1 [ceritinib]
[4]; approved ALK and ROS1 TKIs
  BCS class: BCS class IV
[14]
  Effect of food on drug exposure / PK: improved exposure
  Effect of food on safety: improved exposure and safety with food

## C[C@@H](Oc1cc(-c2cnn(C3CCNCC3)c2)cnc1N)c1c(Cl)ccc(F)c1Cl [crizotinib]
[4]; approved ALK and ROS1 TKIs
  BCS class: BCS class IV

## CN1CCN(c2ccc(C(=O)Nc3n[nH]c4ccc(Cc5cc(F)cc(F)c5)cc34)c(NC3CCOCC3)c2)CC1 [entrectinib]
[4]; approved ALK and ROS1 TKIs
  BCS class: BCS class II

## C[C@H]1Oc2cc(cnc2N)-c2c(nn(C)c2C#N)CN(C)C(=O)c2ccc(F)cc21 [lorlatinib]
[4]; approved ALK and ROS1 TKIs
  BCS class: BCS class IV
